Data reported in ChEMBL document CHEMBL4513216, “Probing the Open Global Health Chemical Diversity Library for Multistage-Active Starting Points for Next-Generation Antimalarials” (ACS Infect Dis, 2020).

Assay: Toxicity liver stage against HepG2, at 10uM
Type: cell-based
Set-up: test concentration 10 uM, cell line HepG2-A16-CD81EGFP
Conditions: human, HepG2-A16-CD81EGFP cells; read-out: INHIBITION
Procedure, shortened: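 Uninfected HepG2-A16-CD81EGFP cells, 3 × 10^3 per well, 1536-well, plated on prespotted compound at 10 μM final, parasite-free screening media added to match infected plates; puromycin 10 μM positive, DMSO 0.5% negative; run in parallel with 48 h PbLuc assay at 37 °C, 5% CO2; viability by CellTiter-Glo luminescence, normalized to controls.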

**Q.** Which cytotoxicity at 10 µM does the source give for `CCC(CO)n1cnc2scc(C)c2c1=O` (stereo not given) here?
**A.** -7.37%

**Q.** Which cytotoxicity at 10 µM does the source give for `Cc1ccc(N2CC[C@H]3CO[C@H](CN(C)Cc4ccco4)[C@H]3C2)nn1` here?
**A.** 8.35%

**Q.** For `COCCN1CCN(c2cccc(C)n2)Cc2ccc(C)nc21`, which cytotoxicity at 10 µM is on record?
**A.** -106%

**Q.** With `Cc1cc(OCC(=O)N2CCCC(c3nc(C)c(C)s3)C2)no1` (stereo not given) as the compound, how does the cytotoxicity at 10 µM read?
**A.** -16.4%

**Q.** With `COc1ccc(C(=O)C2CCCN(Cc3ccncc3)C2)c(OC)c1` (stereo not given) as the compound, how does the cytotoxicity at 10 µM read?
**A.** -15.7%

**Q.** Which cytotoxicity at 10 µM does the source give for `Cc1nc(N2CCN(C)CC2)ncc1C(=O)N1CCN(C)CC1` here?
**A.** 3.85%

**Q.** For `COCc1nc(C(=O)NS(=O)(=O)c2ccc(F)cc2F)cs1`, which cytotoxicity at 10 µM is on record?
**A.** -8.51%

**Q.** For `CN(C)Cc1cnc2n1CCN(Cc1ccsc1)CC2`, which cytotoxicity at 10 µM is on record?
**A.** -10.4%

**Q.** Which cytotoxicity at 10 µM does the source give for `CCc1cccc2cc(CNCCCN3CCOCC3)c(=O)[nH]c12` here?
**A.** -0.918%

**Q.** With `CCc1nc(CN(C)C2CCCN(c3cccnn3)C2)no1` (stereo not given) as the compound, how does the cytotoxicity at 10 µM read?
**A.** -5.87%

**Q.** For `CC(C)N(Cc1ccccn1)C(=O)CCC(=O)c1ccc(F)cc1F`, which cytotoxicity at 10 µM is on record?
**A.** -0.535%

**Q.** For `Cc1cc(F)c(S(=O)(=O)Nc2ccn(CCC#N)n2)cc1F`, which cytotoxicity at 10 µM is on record?
**A.** 17.3%

**Q.** For `O=C1N(Cc2ccc(F)c(F)c2)CCCC12CCN(C1CCCCC1)C2` (stereo not given), which cytotoxicity at 10 µM is on record?
**A.** -0.268%

**Q.** With `Cc1cccn2c(=O)cc(CN3CCCC3Cn3cncn3)nc12` (stereo not given) as the compound, how does the cytotoxicity at 10 µM read?
**A.** 0.714%

**Q.** Which cytotoxicity at 10 µM does the source give for `COCCNC(=O)c1ccc2ccc(N(C)CC3CC3)n2c1` here?
**A.** 0.375%

**Q.** With `Cc1ccc(NC2CCN(C(=O)c3ccsc3)CC2)nn1` as the compound, how does the cytotoxicity at 10 µM read?
**A.** -9.08%

**Q.** Which cytotoxicity at 10 µM does the source give for `CCn1ccnc1SCCn1cnc2ccsc2c1=O` here?
**A.** -2.9%

**Q.** With `c1ccc2[nH]c(C3CCN(Cc4noc(C5CC5)n4)CC3)cc2c1` as the compound, how does the cytotoxicity at 10 µM read?
**A.** 7.67%

**Q.** With `Cn1cc(C2CCCN2C(=O)c2ccc(NC3CC3)nc2)cn1` (stereo not given) as the compound, how does the cytotoxicity at 10 µM read?
**A.** -14.4%

**Q.** Which cytotoxicity at 10 µM does the source give for `COc1cc(C)c(C(C)NC(=O)Nc2nnc(C)s2)cc1OC` (stereo not given) here?
**A.** 1.03%

**Q.** With `O=C(NCC1OCCc2cn(CC3CCOCC3)nc21)c1ccsc1` (stereo not given) as the compound, how does the cytotoxicity at 10 µM read?
**A.** 4.84%

**Q.** With `COC(=O)c1cccc(C2CNCCN2C(C)=O)c1` (stereo not given) as the compound, how does the cytotoxicity at 10 µM read?
**A.** 3.31%

**Q.** For `Cc1nc(O)cc(CCNC(=O)C2CC(=O)N(CC(C)C)C2)n1` (stereo not given), which cytotoxicity at 10 µM is on record?
**A.** -8.11%

**Q.** With `CN(C)Cc1cccc(-c2cccnc2C(=O)NCc2cn(C)cn2)c1` as the compound, how does the cytotoxicity at 10 µM read?
**A.** 4.09%

**Q.** For `O=C(O)CSc1nnc(-c2ccn[nH]2)n1-c1ccccc1Cl`, which cytotoxicity at 10 µM is on record?
**A.** 0.276%

**Q.** For `O=C(CC1CC1)N1CCC2(CC1)CN(CCn1cccn1)C(=O)CO2`, which cytotoxicity at 10 µM is on record?
**A.** 1.75%

**Q.** For `CN(Cc1ccc(F)cc1)[C@@H]1CN(S(=O)(=O)N(C)C)C[C@H]1O`, which cytotoxicity at 10 µM is on record?
**A.** -1.34%

**Q.** For `Cc1nn(CC(=O)O)c(C)c1NS(=O)(=O)c1cc2ccccc2s1`, which cytotoxicity at 10 µM is on record?
**A.** -7.07%

**Q.** Which cytotoxicity at 10 µM does the source give for `CCOc1c(Cl)cc(Cl)cc1CNCCCn1ccnc1` here?
**A.** -1.32%

**Q.** For `CCCc1cc(C(=O)N(Cc2cccnc2)Cc2cccnc2)[nH]n1`, which cytotoxicity at 10 µM is on record?
**A.** -5.79%

**Q.** With `CCN(Cc1ccoc1)C(=O)NC1CCN(C(=O)OC(C)(C)C)C1` (stereo not given) as the compound, how does the cytotoxicity at 10 µM read?
**A.** 3.65%

**Q.** With `O=C(NCCN1CCCCCC1)c1n[nH]c(=O)c2ccccc12` as the compound, how does the cytotoxicity at 10 µM read?
**A.** -9.86%

**Q.** With `Cc1ccc2cc(C3(O)CCN(C(=O)CN4CCCC4)CC3)ccc2n1` as the compound, how does the cytotoxicity at 10 µM read?
**A.** 2.57%

**Q.** Which cytotoxicity at 10 µM does the source give for `O=c1c(NCc2ccccn2)c(NCC(O)CN2CCOCC2)c1=O` (stereo not given) here?
**A.** -54.5%

**Q.** For `CN1CC2(CCCN(c3cc(N4CCCCC4)ncn3)C2)OC1=O` (stereo not given), which cytotoxicity at 10 µM is on record?
**A.** -39.7%

**Q.** Which cytotoxicity at 10 µM does the source give for `N#Cc1ccc(N2CCC3(CC2)CC(Oc2cccnc2)CO3)cc1` (stereo not given) here?
**A.** 50.9%

**Q.** With `O=C(c1ccncc1)N1CCC(O)(Cn2ccc3ccncc32)CC1` as the compound, how does the cytotoxicity at 10 µM read?
**A.** 1.93%

**Q.** For `Cc1nc(C)c(Cc2nc(C3CC3)n[nH]2)c(=O)[nH]1`, which cytotoxicity at 10 µM is on record?
**A.** 2.39%

**Q.** Which cytotoxicity at 10 µM does the source give for `Cc1ccc2c(c1)C(=O)NCC1(CCN(C(=O)c3ccnn3C)CC1)O2` here?
**A.** -16.6%

**Q.** Which cytotoxicity at 10 µM does the source give for `CNC(=O)CN1CCC(NC(=O)CC(C)CCc2ccccc2)CC1` (stereo not given) here?
**A.** 8.47%

**Q.** For `CC(C#N)(NC(=O)COc1ccccc1Br)C1CC1` (stereo not given), which cytotoxicity at 10 µM is on record?
**A.** 7.45%

**Q.** Which cytotoxicity at 10 µM does the source give for `CO[C@H]1CC[C@H]2[C@H]1OCCN2C(=O)c1ccc(C)nc1` here?
**A.** -141%

**Q.** For `CCO[C@H]1CO[C@@]2(CCCN(S(=O)(=O)c3cccnc3)C2)C1`, which cytotoxicity at 10 µM is on record?
**A.** -86.2%

**Q.** Which cytotoxicity at 10 µM does the source give for `CCc1noc(C(C)N2CCN(CCOCC(F)(F)F)CC2)n1` (stereo not given) here?
**A.** -9.45%

**Q.** With `O=C(Nc1cnccn1)[C@@H]1COC[C@H]2CN(C3CCC3)C[C@H]21` as the compound, how does the cytotoxicity at 10 µM read?
**A.** 14.7%
